From ChEMBL document CHEMBL2434966, “Novel N-4-piperazinyl-ciprofloxacin-chalcone hybrids: synthesis, physicochemical properties, anticancer and topoisomerase I and II inhibitory activity” (Eur J Med Chem, 2013)
Converted amounts (≈) assume the structure as drawn.

Experiments:
[1] = tested on: SNB-19; assay: Growth inhibition of human SNB19 cells after 48 hrs by sulforhodamine B assay; format: functional; settings: SNB-19, 48 h
Summary of the method: (§1)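 NCI 60-cell panel, five concentrations (10-fold dilutions, 0.01–100 µM), 48 h continuous exposure; SRB protein stain read spectrophotometrically. Percent growth from time-zero, untreated-control and treated absorbances. GI50 is the concentration giving 50% lower net protein increase than control. Values beyond the tested range are reported as more or less than the highest or lowest concentration.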

[2] = tested on: SF-539; assay: Growth inhibition of human SF539 cells assessed as cell growth at 10^-5 M after 48 hrs by sulforhodamine B assay; format: functional; settings: SF-539, 48 h, read-out: Activity
Summary of the method: (§2)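 NCI 60-cell-line primary one-dose screen. Cells were exposed to a single 10^-5 M concentration for 48 h. The end point was sulforhodamine B protein staining, read spectrophotometrically. Results are reported as percent growth of treated cells relative to untreated control cells.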

[3] = tested on: NCI-H226; assay: Growth inhibition of human NCI-H226 cells assessed as cell growth at 10^-5 M after 48 hrs by sulforhodamine B assay; format: functional; settings: NCI-H226, 48 h, read-out: Activity; summary of the method: as §2
[4] = tested on: NCI-H322M; assay: Growth inhibition of human NCI-H322M cells assessed as cell growth at 10^-5 M after 48 hrs by sulforhodamine B assay; format: functional; settings: read-out: Activity; summary of the method: as §2
[5] = tested on: Malme-3M; assay: Growth inhibition of human MALME-3M cells after 48 hrs by sulforhodamine B assay; format: functional
Summary of the method: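 NCI 60-panel five-dose test at 10-fold dilutions, 10^-4 to 10^-8 M, with 48 h continuous exposure and SRB protein read-out. Percent growth derived from time-zero, untreated-control and treated absorbances. GI50 is the concentration where [(Ti-Tz)/(C-Tz)]×100 = 50. TGI is taken at Ti = Tz. LC50 is taken at [(Ti-Tz)/Tz]×100 = -50.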

[6] = tested on: SNB-19; assay: Growth inhibition of human SNB19 cells assessed as cell growth at 10^-5 M after 48 hrs by sulforhodamine B assay; format: functional; settings: SNB-19, 48 h, read-out: Activity
Summary of the method: (§3)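 NCI primary one-dose screen: single concentration of 10^-5 M added to culture, 48 h incubation, SRB protein-dye endpoint. Percent growth of treated cells measured spectrophotometrically against untreated controls.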

[7] = tested on: OVCAR-3; assay: Growth inhibition of human OVCAR3 cells assessed as cell growth at 10^-5 M after 48 hrs by sulforhodamine B assay; format: functional; settings: OVCAR-3, 48 h, read-out: Activity; summary of the method: as §2
[8] = Aqueous solubility of the compound at pH 7.8 by UV spectroscopic analysis; format: physicochemical; settings: aqueous solution
Summary of the method: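 Excess solid (10 mg) shaken in buffer at pH 6.9 or 7.8, 37 °C. The filtrate was diluted into the linear calibration range and dissolved drug measured by UV absorbance at λmax 272 nm. Values are the average of at least three agreeing independent measurements.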

[9] = tested on: SN12C; assay: Growth inhibition of human SN12C cells assessed as cell growth at 10^-5 M after 48 hrs by sulforhodamine B assay; format: functional; settings: read-out: Activity; summary of the method: as §2
[10] = tested on: TK-10; assay: Growth inhibition of human TK10 cells assessed as cell growth at 10^-5 M after 48 hrs by sulforhodamine B assay; format: functional; settings: TK-10, 48 h, read-out: Activity; summary of the method: as §3
[11] = tested on: NCI-H23; assay: Growth inhibition of human NCI-H23 cells assessed as cell growth at 10^-5 M after 48 hrs by sulforhodamine B assay; format: functional; settings: NCI-H23, 48 h, read-out: Activity; summary of the method: as §2
[12] = tested on: SNB-75; assay: Growth inhibition of human SNB75 cells assessed as cell growth at 10^-5 M after 48 hrs by sulforhodamine B assay; format: functional; settings: SNB-75, 48 h, read-out: Activity; summary of the method: as §3
[13] = tested on: SF-295; assay: Growth inhibition of human SF295 cells after 48 hrs by sulforhodamine B assay; format: functional; settings: SF-295, 48 h
Summary of the method: (§4)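 NCI five-dose screen on the full 60-cell-line panel. Cells were given 10-fold dilutions from 10^-4 to 10^-8 M with continuous 48 h exposure, and growth was read by SRB staining. Percent growth was taken from time-zero, control and treated absorbances. GI50, TGI and LC50 were then derived, the GI50 being the concentration that gives a 50% lower net protein increase than control.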

[14] = tested on: NCI-H23; assay: Growth inhibition of human NCI-H23 cells after 48 hrs by sulforhodamine B assay; format: functional; settings: NCI-H23, 48 h; for CC50: read-out: LC50 (the source's name); summary of the method: as §4
[15] = tested on: U-251; assay: Growth inhibition of human U251 cells assessed as cell growth at 10^-5 M after 48 hrs by sulforhodamine B assay; format: functional; settings: U-251, 48 h, read-out: Activity; summary of the method: as §3
[16] = tested on: NCI-H460; assay: Growth inhibition of human NCI-H460 cells after 48 hrs by sulforhodamine B assay; format: functional; settings: NCI-H460, 48 h; for CC50: read-out: LC50 (the source's name); summary of the method: as §4
[17] = tested on: T47D; assay: Growth inhibition of human T47D cells after 48 hrs by sulforhodamine B assay; format: functional; summary of the method: as §1
[18] = tested on: HL-60(TB); assay: Growth inhibition of human HL-60(TB) cells assessed as cell growth at 10^-5 M after 48 hrs by sulforhodamine B assay; format: functional; settings: HL-60, 48 h, read-out: Activity
Summary of the method: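 NCI one-dose primary screen: compound added once at 10^-5 M, cultures incubated 48 h, end point by SRB protein-binding dye. Result given as percent growth of treated cells relative to untreated control cells, measured spectrophotometrically.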

[19] = tested on: OVCAR-8; assay: Growth inhibition of human OVCAR8 cells after 48 hrs by sulforhodamine B assay; format: functional; settings: OVCAR-8, 48 h; for CC50: read-out: LC50 (the source's name); summary of the method: as §4
[20] = tested on: HCT-15; assay: Growth inhibition of human HCT15 cells assessed as cell growth at 10^-5 M after 48 hrs by sulforhodamine B assay; format: functional; settings: HCT-15, 48 h, read-out: Activity
Summary of the method: (§5)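 NCI 60-cell-line primary screen. Single concentration of 10^-5 M, 48 h incubation. End point by sulforhodamine B protein staining read spectrophotometrically. Reported as percent growth of treated cells relative to untreated control cells.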

[21] = tested on: TK-10; assay: Growth inhibition of human TK10 cells after 48 hrs by sulforhodamine B assay; format: functional; settings: TK-10, 48 h; for CC50: read-out: LC50 (the source's name); summary of the method: as §1
[22] = tested on: HCT-116; assay: Growth inhibition of human HCT116 cells assessed as cell growth at 10^-5 M after 48 hrs by sulforhodamine B assay; format: functional; settings: HCT-116, 48 h, read-out: Activity; summary of the method: as §5
[23] = tested on: NCI-H460; assay: Growth inhibition of human NCI-H460 cells assessed as cell growth at 10^-5 M after 48 hrs by sulforhodamine B assay; format: functional; settings: NCI-H460, 48 h, read-out: Activity; summary of the method: as §2
[24] = tested on: KM12; assay: Growth inhibition of human KM12 cells assessed as cell growth at 10^-5 M after 48 hrs by sulforhodamine B assay; format: functional; settings: KM12, 48 h, read-out: Activity; summary of the method: as §5
[25] = tested on: COLO 205; assay: Growth inhibition of human COLO205 cells assessed as cell growth at 10^-5 M after 48 hrs by sulforhodamine B assay; format: functional; settings: COLO 205, 48 h, read-out: Activity; summary of the method: as §5

## O=C(CN1CCN(c2cc3c(cc2F)c(=O)c(C(=O)O)cn3C2CC2)CC1)Nc1ccc(C(=O)/C=C/c2ccccc2)cc1
[1]
  GI50: 3.05 µM
  LC50: > 100 µM
  TGI: > 100 µM
[2]
  growth at 10 µM: 26.2%
[3]
  growth at 10 µM: 57.4%
[4]
  growth at 10 µM: 73.7%
[5]
  GI50: 2.89 µM
  LC50: > 100 µM
  TGI: 8.87 µM
[6]
  growth at 10 µM: 40.3%
[7]
  growth at 10 µM: 54.9%
[8]
  solubility: 2.53 µg/mL (≈ 4.25 µM)
[9]
  growth at 10 µM: 11.3%
[10]
  growth at 10 µM: 39.9%
[11]
  growth at 10 µM: 24%
[12]
  growth at 10 µM: 61.8%
[13]
  GI50: 2.11 µM
  LC50 (concentration giving 50% net cell kill): > 100 µM
  TGI: 6.25 µM
[14]
  GI50: 2.48 µM
  TGI: 14.3 µM
  CC50: > 100 µM
[15]
  growth at 10 µM: 14.9%
[16]
  GI50: 3.17 µM
  TGI: > 100 µM
  CC50: > 100 µM
[17]
  GI50: 6.66 µM
  LC50 (concentration killing 50% of the cells present at time zero): > 100 µM
  TGI: > 100 µM
[18]
  growth at 10 µM: 40.9%
[19]
  GI50: 3.07 µM
  TGI: > 100 µM
  CC50: > 100 µM
[20]
  growth at 10 µM: 56.8%
[21]
  GI50: 4.19 µM
  TGI: > 100 µM
  CC50: > 100 µM
[22]
  growth at 10 µM: -83.6%
[23]
  growth at 10 µM: 7.12%
[24]
  growth at 10 µM: 25.3%
[25]
  growth at 10 µM: 108%

## COc1cc(/C=C/C(=O)c2ccc(NC(=O)CN3CCN(c4cc5c(cc4F)c(=O)c(C(=O)O)cn5C4CC4)CC3)cc2)cc(OC)c1OC
[1]
  GI50: 2.78 µM
  LC50: > 100 µM
  TGI: > 100 µM
[2]
  growth at 10 µM: -15.8%
[3]
  growth at 10 µM: -9.81%
[4]
  growth at 10 µM: -7.05%
[5]
  GI50: 1.81 µM
  LC50: > 100 µM
  TGI: 7.65 µM
[6]
  growth at 10 µM: 34.9%
[7]
  growth at 10 µM: -25.8%
[8]
  solubility: 2.01 µg/mL (≈ 2.94 µM)
[9]
  growth at 10 µM: 10.3%
[10]
  growth at 10 µM: 19.1%
[11]
  growth at 10 µM: -35.6%
[12]
  growth at 10 µM: 76.6%
[13]
  GI50: 0.53 µM
  LC50 (concentration giving 50% net cell kill): 53.1 µM
  TGI: 3.13 µM
[14]
  GI50: 0.56 µM
  TGI: 2.91 µM
  CC50: 14.2 µM
[15]
  growth at 10 µM: -55.8%
[16]
  GI50: 0.37 µM
  TGI: 3.79 µM
  CC50: > 100 µM
[17]
  GI50: 2.4 µM
  LC50 (concentration killing 50% of the cells present at time zero): > 100 µM
  TGI: > 100 µM
[18]
  growth at 10 µM: -33.7%
[19]
  GI50: 0.34 µM
  TGI: 26.7 µM
  CC50: > 100 µM
[20]
  growth at 10 µM: 18.2%
[21]
  GI50: 1.29 µM
  TGI: 16.5 µM
  CC50: > 100 µM
[22]
  growth at 10 µM: -88.2%
[23]
  growth at 10 µM: -20%
[24]
  growth at 10 µM: -65.1%
[25]
  growth at 10 µM: -12.8%
